Results: ChEMBL document CHEMBL5338787, “Discovery of Novel Bruton's Tyrosine Kinase PROTACs with Enhanced Selectivity and Cellular Efficacy” (J Med Chem, 2023)
The source made the active and inactive calls. No cut-off for these calls is given here.

Experiments:
TMD8 [1] = experiment: Cytotoxicity against human TMD8 cells incubated for 48 hrs by celltitre glo 2.0 assay; format: functional, cell-based; settings: TMD8, 48 h
[2] = target: T1, Tyrosine-protein kinase BTK (Homo sapiens, UniProt Q06187); experiment: Binding affinity to full length BTK (unknown origin) assessed as dissociation constant measured at 37 degree C by TR-FRET assay
TMD8 [3] = experiment: Induction of apoptosis in human TMD8 cells assessed as increase in cleaved PARP level measured after 48 hrs by Western blot analysis; format: functional, cell-based; settings: dose 0.15-3000 nM
Outline: (§1)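 TMD8 or Mino cells (2 × 10^6 per well) exposed 48 h to 3000–0.15 nM (3-fold dilution) or 1% DMSO. Lysates BCA-normalised, 8–30 μg per lane on 4–20% Tris-glycine gels, transferred to nitrocellulose, probed with antibodies, HRP chemiluminescence detection and densitometry. Representative of two independent experiments.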

[4] = target: T2, Protein cereblon/Tyrosine-protein kinase BTK (Homo sapiens, UniProt Q06187+Q96SW2); experiment: PROTAC activity at BTK/CRBN protein protein interaction in human Ramos cell assessed as degradation of BTK preincubated with neddylation inhibitor MLN-4924 for 2 hrs followed by compound addition at 111 nM for 4 hrs measured by Western blot analysis; format: cell-based
Outline: (§2)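 Ramos cells were pre-treated for 2 h with bortezomib (proteasome inhibitor) or MLN-4924 (NEDD8-activating enzyme inhibitor), then given 111 nM degrader for 4 h. BTK level was assessed by western blot.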
Target sequence in this assay (Q06187 2-659 limits assumed): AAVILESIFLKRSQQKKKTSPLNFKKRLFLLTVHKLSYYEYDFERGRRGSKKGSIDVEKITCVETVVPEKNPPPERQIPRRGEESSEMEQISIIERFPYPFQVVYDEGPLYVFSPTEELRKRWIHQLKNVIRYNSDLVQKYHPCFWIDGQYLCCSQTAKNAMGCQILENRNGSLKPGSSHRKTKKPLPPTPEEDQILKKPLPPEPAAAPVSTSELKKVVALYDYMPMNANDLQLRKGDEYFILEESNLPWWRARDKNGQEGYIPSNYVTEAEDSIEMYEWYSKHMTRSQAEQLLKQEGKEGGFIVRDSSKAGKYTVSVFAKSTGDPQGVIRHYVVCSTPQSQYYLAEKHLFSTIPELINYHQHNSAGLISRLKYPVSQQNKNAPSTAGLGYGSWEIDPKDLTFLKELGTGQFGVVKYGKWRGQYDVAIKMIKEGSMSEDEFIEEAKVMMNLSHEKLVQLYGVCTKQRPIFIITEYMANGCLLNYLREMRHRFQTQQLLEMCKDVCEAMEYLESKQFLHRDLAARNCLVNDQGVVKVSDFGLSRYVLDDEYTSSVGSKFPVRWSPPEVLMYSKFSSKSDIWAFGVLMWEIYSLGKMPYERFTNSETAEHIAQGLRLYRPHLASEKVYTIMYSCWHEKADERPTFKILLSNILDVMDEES
Target sequence in this assay (Q96SW2 whole entry partner): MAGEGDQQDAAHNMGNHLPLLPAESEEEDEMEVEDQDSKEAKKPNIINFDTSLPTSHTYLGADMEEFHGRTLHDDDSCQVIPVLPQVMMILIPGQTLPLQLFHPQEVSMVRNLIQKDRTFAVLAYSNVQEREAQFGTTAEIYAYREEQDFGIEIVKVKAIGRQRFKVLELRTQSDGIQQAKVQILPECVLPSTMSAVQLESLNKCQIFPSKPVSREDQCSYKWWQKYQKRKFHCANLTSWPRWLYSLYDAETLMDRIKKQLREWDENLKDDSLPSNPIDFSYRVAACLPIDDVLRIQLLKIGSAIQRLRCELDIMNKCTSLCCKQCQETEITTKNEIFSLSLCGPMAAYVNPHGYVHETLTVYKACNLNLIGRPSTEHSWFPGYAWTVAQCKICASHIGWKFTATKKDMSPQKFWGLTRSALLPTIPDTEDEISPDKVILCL

[5] = target: T2, Protein cereblon/Tyrosine-protein kinase BTK; experiment: PROTAC activity at BTK/CRBN protein protein interaction in human Ramos cell assessed as degradation of BTK preincubated with proteasome inhibitor bortezomib for 2 hrs followed by compound addition at 111 nM for 4 hrs measured by Western blot analysis; format: cell-based; outline: as §2
Target sequence in this assay (Q06187 2-659 limits assumed): as the sequence (Q06187 2-659 limits assumed) above
Target sequence in this assay (Q96SW2 whole entry partner): as the sequence (Q96SW2 whole entry partner) above

TMD8 [6] = experiment: Induction of apoptosis in human TMD8 cells at 333 nM for 48 hrs by Annexin-V/propidium iodide staining based flow cytometric analysis; format: functional, cell-based
Outline: (§3)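 Cells plated at 2 × 10^6 per well and treated 48 h at 3,000–0.15 nM (3-fold dilutions) or 1% DMSO. Harvested, washed in cold PBS, stained with Annexin V Alexa Fluor 488/propidium iodide, analysed by flow cytometry for % live, apoptotic and necrotic cells. Mean of two independent experiments.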

[7] = target: T3, Zinc finger protein 280D (Homo sapiens) (UniProt Q6N043); experiment: Degradation of […] in human TMD8 cells by measuring protein level at 111 nM for 6 hrs using label free proteomic analysis; format: cell-based
T3 sequence (whole entry): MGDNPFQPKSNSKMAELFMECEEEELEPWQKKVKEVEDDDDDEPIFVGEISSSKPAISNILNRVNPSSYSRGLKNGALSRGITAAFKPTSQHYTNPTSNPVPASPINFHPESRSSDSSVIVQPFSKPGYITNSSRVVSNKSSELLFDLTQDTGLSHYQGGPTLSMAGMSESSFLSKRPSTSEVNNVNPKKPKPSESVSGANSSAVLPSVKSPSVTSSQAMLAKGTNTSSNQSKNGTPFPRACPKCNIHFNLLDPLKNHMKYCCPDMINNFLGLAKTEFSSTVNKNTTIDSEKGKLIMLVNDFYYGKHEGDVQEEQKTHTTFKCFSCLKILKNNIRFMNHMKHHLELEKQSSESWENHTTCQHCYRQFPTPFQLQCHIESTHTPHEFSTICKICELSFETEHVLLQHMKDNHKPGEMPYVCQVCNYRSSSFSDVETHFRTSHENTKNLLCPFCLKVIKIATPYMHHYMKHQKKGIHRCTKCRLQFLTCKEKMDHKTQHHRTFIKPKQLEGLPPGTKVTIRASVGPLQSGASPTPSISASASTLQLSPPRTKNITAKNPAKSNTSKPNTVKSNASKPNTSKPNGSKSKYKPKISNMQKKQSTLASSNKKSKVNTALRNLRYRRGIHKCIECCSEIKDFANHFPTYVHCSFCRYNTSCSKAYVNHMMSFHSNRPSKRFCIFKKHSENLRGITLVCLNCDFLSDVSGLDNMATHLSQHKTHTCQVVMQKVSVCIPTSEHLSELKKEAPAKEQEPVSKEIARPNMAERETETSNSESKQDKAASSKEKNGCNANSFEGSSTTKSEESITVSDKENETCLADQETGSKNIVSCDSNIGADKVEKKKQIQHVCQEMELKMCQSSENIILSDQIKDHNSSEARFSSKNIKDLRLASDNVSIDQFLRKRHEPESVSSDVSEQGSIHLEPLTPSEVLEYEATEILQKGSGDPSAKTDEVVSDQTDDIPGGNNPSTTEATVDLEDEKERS
Outline: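 TMD8 cells (2 × 10^6) given 111 nM or DMSO for 6 h in duplicate. Lysed in 5% SDS/50 mM TEAB pH 8.5. 200 μg protein reduced (10 mM DTT, 55 °C, 30 min), alkylated (50 mM iodoacetamide), S-Trap processed, then LC-MS/MS. Label-free matched-peptide quantitation against DMSO, human UniProt; Benjamini–Hochberg-corrected p-values.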

MINO [8] = experiment: Induction of apoptosis in human MINO cells assessed as downregulation in Bcl-2 level measured at 0.15 to 3000 nM after 48 hrs by Western blot analysis; format: functional, cell-based; settings: dose 0.15-3000 nM; outline: as §1
[9] = Cytotoxicity against human MINO cells incubated for 48 hrs by celltitre glo 2.0 assay; format: functional, cell-based
MINO [10] = experiment: Induction of apoptosis in human MINO cells measured after 48 hrs by Annexin-V/propidium iodide staining based flow cytometric analysis; format: functional, cell-based; settings: dose 0.15-3000 nM; outline: as §3
MINO [11] = experiment: Induction of apoptosis in human MINO cells at 333 nM for 48 hrs by Annexin-V/propidium iodide staining based flow cytometric analysis; format: functional, cell-based; outline: as §3
TMD8 [12] = experiment: Induction of apoptosis in human TMD8 cells assessed as decrease in PARP level measured after 48 hrs by Western blot analysis; format: functional, cell-based; settings: dose 0.15-3000 nM; outline: as §1
MINO [13] = experiment: Induction of apoptosis in human MINO cells assessed as decrease in caspase 3 level measured after 48 hrs by Western blot analysis; format: functional, cell-based; settings: dose 0.15-3000 nM; outline: as §1
TMD8 [14] = experiment: Induction of apoptosis in human TMD8 cells assessed as downregulation in Mcl-1 level measured at 0.15 to 3000 nM after 48 hrs by Western blot analysis; format: functional, cell-based; settings: dose 0.15-3000 nM; outline: as §1
Protein cereblon = Protein cereblon (Homo sapiens, UniProt Q96SW2); experiment: Inhibition of CRBN in HEK293 cells using NanoGlo substrate incubated for 2 hrs by NanoBRET assay; format: cell-based
TMD8 [15] = experiment: Induction of apoptosis in human TMD8 cells assessed as decrease in caspase 3 level measured after 48 hrs by Western blot analysis; format: functional, cell-based; settings: dose 0.15-3000 nM; outline: as §1
[16] = target: T2, Protein cereblon/Tyrosine-protein kinase BTK; experiment: PROTAC activity at BTK/CRBN protein protein interaction in human Ramos cell assessed as degradation of BTK incubated for 17 hrs measured by Western blot analysis; format: cell-based
Outline: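 Ramos or JeKo-1 cells (2 × 10^6 per well) were exposed for 17 h to 3000–0.15 nM PROTAC in 3-fold steps. Cells were lysed and analysed by western blot, with BTK normalised to β-actin. DC50 and Dmax come from the dose-response; DC50 is the mean ± SD of two independent experiments.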
Target sequence in this assay (Q06187 whole entry): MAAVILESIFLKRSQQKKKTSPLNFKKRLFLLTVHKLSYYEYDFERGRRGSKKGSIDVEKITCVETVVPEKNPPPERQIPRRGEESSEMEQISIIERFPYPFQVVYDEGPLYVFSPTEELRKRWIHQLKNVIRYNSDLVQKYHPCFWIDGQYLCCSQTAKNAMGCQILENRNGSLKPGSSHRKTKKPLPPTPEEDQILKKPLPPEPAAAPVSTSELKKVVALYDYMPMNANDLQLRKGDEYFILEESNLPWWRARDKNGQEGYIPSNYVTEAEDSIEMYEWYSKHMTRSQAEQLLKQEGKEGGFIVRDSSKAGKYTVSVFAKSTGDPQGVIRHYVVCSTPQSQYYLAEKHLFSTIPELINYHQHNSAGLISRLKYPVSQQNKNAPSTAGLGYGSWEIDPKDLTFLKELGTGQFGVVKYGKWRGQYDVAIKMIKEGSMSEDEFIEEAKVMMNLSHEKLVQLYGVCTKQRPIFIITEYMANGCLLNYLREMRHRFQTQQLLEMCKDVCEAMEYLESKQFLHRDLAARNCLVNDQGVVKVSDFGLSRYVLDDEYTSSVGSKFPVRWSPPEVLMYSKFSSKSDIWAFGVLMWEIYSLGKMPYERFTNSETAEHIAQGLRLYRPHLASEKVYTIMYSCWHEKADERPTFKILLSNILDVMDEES
Target sequence in this assay (Q96SW2 whole entry): as the sequence (Q96SW2 whole entry partner) above

TMD8 [17] = experiment: Induction of apoptosis in human TMD8 cells measured after 48 hrs by Annexin-V/propidium iodide staining based flow cytometric analysis; format: functional, cell-based; settings: dose 0.15-3000 nM; outline: as §3
[18] = target: T1, Tyrosine-protein kinase BTK; experiment: Inhibition of BTK in HEK293 cells using NanoGlo substrate incubated for 2 hrs by NanoBRET assay; format: cell-based
MINO [19] = experiment: Induction of apoptosis in human MINO cells assessed as decrease in PARP level measured after 48 hrs by Western blot analysis; format: functional, cell-based; settings: dose 0.15-3000 nM; outline: as §1

T1 sequence (Q06187 whole entry): as the sequence (Q06187 whole entry) above
Chain of Protein cereblon (Q96SW2 whole entry): as the sequence (Q96SW2 whole entry partner) above

C[C@H]1CN(C(=O)CNc2cccc3c2C(=O)N(C2CCC(=O)NC2=O)C3=O)CCN1c1ccc(Nc2cc(-c3ccnc(N4CCn5c(cc6c5CC(C)(C)C6)C4=O)c3CO)cn(C)c2=O)nc1 (some centres not stated)
IC50 (TMD8 [1]): 1.4 nM | Kd [2]: 2.28 nM | Activity (TMD8 [3]): Active | Activity [4]: inactive | Activity [5]: inactive | Activity (TMD8 [6]): Active | Activity [7]: Active | Activity (MINO [8]): Active | IC50 [9]: 2.2 nM | Activity (MINO [10]): Dose-Dependent Effect | Activity (MINO [11]): Active | Activity (TMD8 [12]): Active | Activity (MINO [13]): Active | Activity (TMD8 [14]): Active | IC50 (Protein cereblon): 107 nM | Activity (TMD8 [15]): Active | DC50 [16]: 0.5 nM | Activity (TMD8 [17]): Dose-Dependent Effect | IC50 [18]: 97 nM | Activity (MINO [19]): Active

C[C@H]1CN(C(=O)COc2cccc3c2C(=O)N(C2CCC(=O)NC2=O)C3=O)CCN1c1ccc(Nc2cc(-c3ccnc(N4CCn5c(cc6c5CC(C)(C)C6)C4=O)c3CO)cn(C)c2=O)nc1 (some centres not stated)
Activity [7]: Active | DC50 [16]: 1.7 nM
